High-throughput results from PubChem BioAssay.
Only some compounds are listed: those with a hit (about 0.94% of all), similar ones and a draw of the others.
aDG glyco act: alpha-DG glycosylation activation. AID 624168. actives 0.22% (n = 360,000). activation, % at 10 µM. Pro5-aDG cells, alpha-DG glycosylation AlphaScreen (IIH6); 0% Pro5, 100% B10-LARGE cell signal;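 active = activation of at least 8% versus controls, or a plate z-score of at least 8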;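 also: Pro5 are CHO cells carrying HIG-tagged alpha-DG that lacks glycosylation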
Fh CTSL1 inh: cathepsin L1 inhibition, PFM18AAP counter-screen; inhibition, % at 5.96 µM; actives 0.49% (n = 300,000); recombinant F. hepatica cathepsin L1, Z-Leu-Arg-MCA fluorescence;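 active = inhibition above the mean of all tested compounds plus 3 SD, set per screening campaign, cut at about 17% in these data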;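 also: 0% = plate median of test compound wells and 100% = 1 µM Z-Phe-Ala-diazomethylketone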
PKA-R1A activ: activators of PKA-R1A complex; actives 0.083% (n = 340,000); activation, % at 11.4 µM; PKA-R1A dissociation, Cy5-IP20 fluorescence polarization; scaled: DMSO 0%, 113 µM cGMP 100%;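 active = percent activation above the mean of all tested compounds plus 3 SD, cut at about 19% in these data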;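 also: higher means more PKAc released from R1A so a rise in polarization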
PKA-R2B act: activates the human PKA-R2B holoenzyme complex; P22694+P31323; PKA-R2B holoenzyme dissociation, Cy5-IP20 fluorescence polarization; R2B truncated from residue 108, S112A mutant; 0% DMSO only, 100% 113 µM cGMP; activation, % at 11.4 µM; actives 0.079% (n = 340,000);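 active = activation above a cutoff set at the mean over all compounds plus 3 SD, cut at about 18% in these data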;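 also: higher means more holoenzyme dissociation and a rise in polarization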
UCH37 DUB inh: human UCH37 deubiquitinating enzyme inhibition; AID 588478; actives 0.33% (n = 330,000); purified proteasome/UCH37, Ub-AMC cleavage fluorescence; inhibition, % (test concentration not listed);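 active = mean inhibition over replicate wells above about 20%, limit read from the data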;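 also: 0% = compound-free wells with enzyme and 100% = wells lacking proteasome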
Target sequence (Q9Y5K5 whole entry, looked up): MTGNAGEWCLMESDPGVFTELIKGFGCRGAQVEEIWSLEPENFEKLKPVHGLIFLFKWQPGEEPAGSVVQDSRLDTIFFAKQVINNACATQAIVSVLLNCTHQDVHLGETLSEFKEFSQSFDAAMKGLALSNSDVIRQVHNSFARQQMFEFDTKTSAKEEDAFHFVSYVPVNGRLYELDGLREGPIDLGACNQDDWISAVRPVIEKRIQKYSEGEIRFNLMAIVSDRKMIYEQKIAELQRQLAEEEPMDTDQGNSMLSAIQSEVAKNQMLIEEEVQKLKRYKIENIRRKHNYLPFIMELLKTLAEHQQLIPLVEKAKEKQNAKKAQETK
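Material: Human UCH37 enzyme supplied as purified proteasome complex | Schedule: 30 min preincubation with enzyme, 25 min cleavage at room temperature | Detection: AMC fluorescence 355/460 nm | Measure: % inhibition of Ub-AMC cleavage fluorescence | Controls: Wells without proteasome as full block, compound-free enzyme plus substrate as uninhibited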
aDG conf: alpha-DG glycosylation activation, confirmation; actives 17% (n = 600); activation, % at 10 µM (by protocol); AID 651671; Pro5-aDG cells, IIH6 AlphaLISA; scaled to LARGE-overexpressing B10 cells as 100%; shares compounds with aDG glyco act;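 active = activation of at least 7% in one or more replicates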;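 also: cells exposed to compound for two days before detection; 0% = DMSO-treated Pro5 cells and 100% = DMSO-treated B10-LARGE cells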
* hit, by the source's call; . = no result given.

SMILES	aDG glyco act	Fh CTSL1 inh	PKA-R1A activ	PKA-R2B act	UCH37 DUB inh	aDG conf
COc1ccc(CCNC(=O)c2cc3c(=O)n4ccccc4nc3n(CCCN3CCOCC3)c2=N)cc1	1	3	3	-10	.	.
O=C(CCN1C(=O)c2ccccc2C1=O)NCc1ccc(Cl)cc1	2.7*	1	9	-7	0	0
CC(C)n1cc(CN2CCCC(C(=O)Nc3cccc(-c4cc5ccccc5[nH]4)c3)C2)cn1 (centres undefined)	8.8*	-3	6	-9	.	5.3*
c1ccc(-c2nc(N3CCOCC3)c3ccccc3n2)nc1	7.0*	4	-7	-5	10	3
CCCOc1ccc(C(=O)N(CC(C)C)c2c(N)n(Cc3ccccc3)c(=O)[nH]c2=O)cc1	5.7*	-2	-3	-7	2	-1
CC1(C)CN=c2sc(=Cc3ccc(Cl)cc3)c(=O)n2C1	.	.	.	.	-167	.
Oc1cccc(/C=N/N(Cc2ccccc2)c2ccccc2)c1	0	9	-12	-9	.	.
CC(C)(C)c1ccc(C(=O)Nc2ccc(C(=O)NCc3cccnc3)cc2)cc1	2.3*	-4	-15	-3	-2	4.5*
CC(CNC(=O)c1cc(COc2ccc3ncccc3c2)on1)c1ccccc1 (centres undefined)	4.7*	0	10	-1	-1	2
CCCCNC(=O)c1c(CSc2ccc(Cl)cc2)noc1C(=O)NCCC	0	0	3	-12	2	.
COc1ccc(Oc2nc(-c3ccccn3)nc3ccccc23)cc1	2	2	.	.	2	.
CC(=O)c1ccc(NC(=O)C2CCCC2)cc1	2.1*	.	3	4	2	-1
CCCCc1nnc(SCC(=O)Nc2nccs2)n1C	0	-4	-5	-1	1	.
COc1cccc(CNCc2ccccc2OC)c1	0	-1	-10	-4	0	.
Cc1c(-c2ccccc2)[n+](=O)c(-c2ccc(Br)cc2)c(C)n1[O-]	0	-1	11	-7	5	.
O=C(Nc1ccc(N2CCN(C(=O)c3ccccc3)CC2)cc1)c1ccc2c(c1)OCCO2	0	-1	7	-15	1	.
Oc1cccc(C=NCc2ccccc2)c1	51*	5	4	12	2	-1
Cc1nnc(SCC(=O)NC2CCCc3ccccc32)n1-c1ccccc1 (centres undefined)	7.0*	0	-9	-1	5	1
COc1cccc(C=NNC(=O)CCc2ccccc2)c1	.	.	.	.	1	.
CC(C)c1ccc(NC(=O)C2Cc3c(-c4ccc(Cl)cc4)ccnc3O2)cc1 (centres undefined)	5.0*	.	.	.	.	6.5*
COc1ccc(CCN2C(=O)CSC2=Nc2ccc(C(C)C)cc2)cc1OC	2.9*	5	.	.	.	0
Cc1cccc(C)c1NC(=O)c1ccc(-n2cncn2)nc1	3.8*	2	-8	0	2	-1
COC(=O)C1=C(C)NC(=S)NC1c1ccc(OC(=O)c2ccco2)cc1 (centres undefined)	5.3*	-12	2	5	6	2
Cc1cc2ccccc2n1CCNC(=O)C1CC1	7.8*	1	0	10	2	0
CCn1c(SCC(=O)NNC(=O)c2ccc(C)cc2)nnc1-c1ccncc1	0	-5	0	0	3	.
SMILES	aDG glyco act	Fh CTSL1 inh	PKA-R1A activ	PKA-R2B act	UCH37 DUB inh	aDG conf
COc1cccc(C2C3=C(CCCC3=O)Nc3[nH]n(-c4ccccc4)c(=O)c32)c1 (centres undefined)	-1	4	-7	2	5	.
Clc1cccc(-c2nc3c4ccccc4ccn3c2CC2CCCCC2)c1	11*	.	.	.	.	2
COc1ccc(NC(C)C(=O)N/N=C/c2ccc([N+](=O)[O-])s2)cc1 (centres undefined)	9.7*	3	-5	-4	.	3
COc1ccc(C(C)=O)cc1COC(=O)CNC(=O)C1CCCCC1	9.1*	.	3	-8	4	0
CN1/C(=C\C(=O)c2ccco2)C(C)(C)c2ccccc21	4.3*	-1	-18	-13	-20	0
COc1ccc(CCNC(=O)c2cc3c(=O)n4ccccc4nc3n(CCN3CCOCC3)c2=N)cc1	8.1*	1	0	0	-44	1
O=C(/C=C/c1ccc(O)cc1)c1ccccc1	0	-9	-8	-3	5	.
CC(CCc1ccccc1)=NNC(=O)C(=O)Nc1cccc(Cl)c1	.	.	.	.	1	.
C[C@H]1CN([C@@H](C)CO)S(=O)(=O)c2ccc(Br)cc2O[C@H]1CN(C)C(=O)CN(C)C	10*	.	.	.	.	2
Cc1ccc(N(Cc2cc3ccc(C)cc3[nH]c2=O)C(=O)c2ccco2)c(C)c1	2.4*	3	-5	5	-7	1
CCOc1cc(C=NNC(=O)CN2CCOCC2)ccc1OCc1ccccc1	.	.	.	.	2	.
COc1cc(O)c2c(c1)OC(c1ccc(O)cc1)CC2=O (centres undefined)	13*	3	-18	-5	3	2
O=C(Nc1ccnn1C1CCN(Cc2cccc(OCCO)c2)CC1)C1CC1	6.0*	-3	-9	14	2	-1
COc1ccc(C=NNc2ncc(Br)cn2)c(OC)c1	.	.	.	.	4	.
Cn1nccc1C(=O)Nc1cc(Cl)ccc1Cl	2.7*	-1	.	.	2	-1
Cn1cc(S(=O)(=O)N2CCOCC2)cc1C(=O)NCCc1ccccc1	0	-2	-8	-4	3	.
O=C(CNC(=O)C1COc2ccccc2O1)NN=Cc1ccc(Cl)cc1 (centres undefined)	.	.	.	.	3	.
COc1cc(C(=O)O/N=C2\C=CC(=O)C=C2C)cc(OC)c1OC	-1	2	-5	-8	.	.
O=C(Cn1cnc2ccccc21)Nc1ccc(SC(F)F)cc1	10*	-3	-7	-2	2	1
COc1ccc(C=NNC(=O)c2ccccc2O)cc1CN1CCOCC1	.	.	.	.	9	.
c1ccc(-c2nc(N3CCCCCC3)c3ccccc3n2)nc1	0	8	-1	-2	7	.
CC1CCCN(CCCNC(=O)c2nn(C)c3c2CSc2ccccc2-3)C1 (centres undefined)	6.3*	1	2	0	1	9.0*
N/C(=N\OC(=O)COc1ccc(Br)cc1Cl)c1ccccn1	14*	-11	8	9	2	0
CC(=O)Nc1ccc(/C=C2\Sc3ccccc3C2=O)cc1	0	3	-5	-5	2	.
Clc1ccc(CNCCCSc2ncccn2)cc1Cl	2.4*	-1	1	-7	-1	0
NC(=NOC(=O)c1ccc(Cl)cc1)c1ncc([N+](=O)[O-])s1	.	.	.	.	5	.
